ChEMBL document CHEMBL3108739, “Activation and inhibition of thermosensitive TRP channels by voacangine, an alkaloid present in Voacanga africana, an African tree” (J Nat Prod, 2014)
Activity calls are given as the source filed them. The rule behind the calls is not given here.

What was measured:
[1] = target: Transient receptor potential cation channel subfamily M member 8 (Mus musculus) (UniProt Q8R4D5); conditions: Dorsal root ganglion, HEK T-REx, 10 to 50 uM
[2] = target: Transient receptor potential cation channel subfamily M member 8 (Mus musculus) (UniProt Q8R4D5); conditions: Dorsal root ganglion, HEK T-REx, 100 uM
[3] = target: Transient receptor potential cation channel subfamily M member 8 (Mus musculus) (UniProt Q8R4D5); conditions: Dorsal root ganglion, HEK T-REx, 100 uM; remark: listed apart in the source
[4] = target: T1, Transient receptor potential cation channel subfamily V member 2 (Homo sapiens) (UniProt Q9Y5S1); test: Agonist activity at human TRPV2 expressed in HEK293T cells assessed as intracellular Ca2+ influx at 100 uM by Fluo-4 AM staining-based fluorescence analysis; format: cell-based; conditions: HEK-293T
T1 sequence (whole entry): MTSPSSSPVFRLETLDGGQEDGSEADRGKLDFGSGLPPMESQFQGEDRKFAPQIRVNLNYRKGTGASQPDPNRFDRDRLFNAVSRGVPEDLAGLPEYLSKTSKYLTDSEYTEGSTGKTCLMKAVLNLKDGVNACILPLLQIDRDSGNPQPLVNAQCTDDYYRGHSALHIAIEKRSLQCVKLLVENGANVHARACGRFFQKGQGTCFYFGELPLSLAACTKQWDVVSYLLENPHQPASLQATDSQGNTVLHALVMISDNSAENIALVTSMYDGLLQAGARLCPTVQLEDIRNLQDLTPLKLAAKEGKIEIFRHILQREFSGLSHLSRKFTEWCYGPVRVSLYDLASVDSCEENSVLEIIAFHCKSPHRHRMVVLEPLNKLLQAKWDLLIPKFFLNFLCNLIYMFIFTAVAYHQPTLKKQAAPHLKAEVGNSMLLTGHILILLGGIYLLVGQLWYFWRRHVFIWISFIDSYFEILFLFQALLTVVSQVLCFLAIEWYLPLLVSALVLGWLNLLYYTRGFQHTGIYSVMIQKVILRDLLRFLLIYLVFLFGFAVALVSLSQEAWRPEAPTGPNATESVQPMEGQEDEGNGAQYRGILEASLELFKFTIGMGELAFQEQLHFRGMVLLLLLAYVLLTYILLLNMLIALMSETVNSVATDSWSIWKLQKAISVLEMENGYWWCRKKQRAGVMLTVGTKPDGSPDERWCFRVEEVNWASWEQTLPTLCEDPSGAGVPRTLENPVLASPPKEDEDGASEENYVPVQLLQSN
How it was run: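 hTRPV2 transiently transfected into HEK293T, seeded 6 h after transfection and used 18 h later. Fluo-4 loading in probenecid-free buffer, 37 °C. Agonist 30 and 40 μM LPC; ruthenium red 5 μM as reference blocker; 100 μM compound given alone or pretreated 3 min. Read-out ΔF/F0 (%).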

[5] = target: T2, Transient receptor potential cation channel subfamily A member 1 (Homo sapiens, UniProt O75762); test: Agonist activity at TRPA1 isolated from human W138 cells expressed in HEK293T cells assessed as intracellular Ca2+ influx at 10 to 100 uM by Fluo-4 AM staining-based fluorescence analysis relative to allylisothiocyanate; format: cell-based
How it was run: (§1)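 Tetracycline-induced (1 μg/mL) stable hTRPA1 in HEK T-REx cells, Fluo-4 AM loaded (3 μM, 1 h, 37 °C) in HEPES buffer pH 7.4 with probenecid; Ca2+ read at 37 °C. Compound 0.01−100 μM; HC-030031 30 μM pretreated 3 min. Responses as % of 5 μM ionomycin or of 100 μM AITC; TREx cells without TRPA1 as control; n = 4−8.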

[6] = target: T2, Transient receptor potential cation channel subfamily A member 1; test: Agonist activity at TRPA1 isolated from human W138 cells expressed in HEK293T cells assessed as intracellular Ca2+ influx by Fluo-4 AM staining-based fluorescence analysis; format: cell-based
How it was run: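 Tetracycline-induced (1 μg/mL) stable hTRPA1 in HEK T-REx cells, Fluo-4 AM loaded (3 μM, 1 h, 37 °C) in HEPES buffer pH 7.4 with probenecid; Ca2+ read at 37 °C. Responses as % of 5 μM ionomycin or of 100 μM AITC; TREx cells without TRPA1 as control; n = 4−8.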

[7] = target: Transient receptor potential cation channel subfamily M member 8 (Mus musculus) (UniProt Q8R4D5); conditions: Dorsal root ganglion, HEK T-REx, 100 uM; remark: listed apart in the source
[8] = target: T2, Transient receptor potential cation channel subfamily A member 1; test: Antagonist activity at TRPA1 isolated from human W138 cells expressed in HEK293T cells assessed as AITC-induced intracellular Ca2+ influx at 100 uM by Fluo-4 AM staining-based fluorescence analysis; format: cell-based; conditions: HEK-293T
[9] = target: T2, Transient receptor potential cation channel subfamily A member 1; test: Agonist activity at TRPA1 isolated from human W138 cells expressed in HEK T-REx cells assessed as intracellular Ca2+ influx at 10 to 100 uM by Fluo-4 AM staining-based fluorescence analysis; format: cell-based
How it was run: as §1

[10] = target: Transient receptor potential cation channel subfamily V member 1 (Homo sapiens, UniProt Q8NER1); test: Competitive antagonist activity at human brain TRPV1 expressed in HEK293T cells assessed as inhibition of CAP-induced intracellular Ca2+ influx preincubated for 3 mins followed by CAP challenge; format: cell-based; conditions: HEK-293T
How it was run: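 hTRPV1-HEK293T, Fluo-4 Ca2+ at 37 °C; antagonist (0.3−100 μM) preincubated 3 min then 0.01 μM capsaicin; DMSO final 0.1−1%. IC50 from dose−inhibition curves; data as % of 10 μM capsaicin.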

Transient receptor potential cation channel subfamily M member 8 (Mus musculus), sequence (Q8R4D5 whole entry): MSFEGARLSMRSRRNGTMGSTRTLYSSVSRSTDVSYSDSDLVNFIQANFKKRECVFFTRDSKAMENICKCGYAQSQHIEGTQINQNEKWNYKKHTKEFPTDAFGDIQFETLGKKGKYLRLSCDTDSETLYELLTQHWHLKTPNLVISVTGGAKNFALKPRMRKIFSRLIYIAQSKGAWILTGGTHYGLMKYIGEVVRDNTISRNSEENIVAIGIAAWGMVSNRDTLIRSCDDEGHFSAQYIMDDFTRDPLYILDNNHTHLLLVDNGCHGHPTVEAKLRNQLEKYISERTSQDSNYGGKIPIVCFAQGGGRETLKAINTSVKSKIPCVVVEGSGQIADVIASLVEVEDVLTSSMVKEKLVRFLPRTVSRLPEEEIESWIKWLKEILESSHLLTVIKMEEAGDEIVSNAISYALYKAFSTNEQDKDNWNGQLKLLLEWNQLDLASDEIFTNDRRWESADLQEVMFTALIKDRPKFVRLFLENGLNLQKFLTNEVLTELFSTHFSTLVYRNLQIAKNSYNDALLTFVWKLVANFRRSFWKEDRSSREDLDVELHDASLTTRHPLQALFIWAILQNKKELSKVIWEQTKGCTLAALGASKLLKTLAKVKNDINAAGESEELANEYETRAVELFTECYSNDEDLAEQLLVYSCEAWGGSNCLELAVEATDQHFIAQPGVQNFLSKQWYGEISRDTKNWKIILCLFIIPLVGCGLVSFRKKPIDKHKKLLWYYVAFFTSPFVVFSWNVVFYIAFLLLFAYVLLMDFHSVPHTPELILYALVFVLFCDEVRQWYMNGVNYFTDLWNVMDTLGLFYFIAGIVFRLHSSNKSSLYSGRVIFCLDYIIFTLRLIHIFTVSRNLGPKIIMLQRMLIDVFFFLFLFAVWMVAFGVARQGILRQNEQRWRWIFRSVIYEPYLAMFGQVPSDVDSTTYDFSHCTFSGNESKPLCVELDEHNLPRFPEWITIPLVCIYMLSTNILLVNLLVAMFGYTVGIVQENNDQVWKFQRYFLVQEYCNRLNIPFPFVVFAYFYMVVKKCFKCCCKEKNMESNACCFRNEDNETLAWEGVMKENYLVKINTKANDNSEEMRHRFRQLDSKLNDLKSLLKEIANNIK
T2 sequence (O75762 whole entry): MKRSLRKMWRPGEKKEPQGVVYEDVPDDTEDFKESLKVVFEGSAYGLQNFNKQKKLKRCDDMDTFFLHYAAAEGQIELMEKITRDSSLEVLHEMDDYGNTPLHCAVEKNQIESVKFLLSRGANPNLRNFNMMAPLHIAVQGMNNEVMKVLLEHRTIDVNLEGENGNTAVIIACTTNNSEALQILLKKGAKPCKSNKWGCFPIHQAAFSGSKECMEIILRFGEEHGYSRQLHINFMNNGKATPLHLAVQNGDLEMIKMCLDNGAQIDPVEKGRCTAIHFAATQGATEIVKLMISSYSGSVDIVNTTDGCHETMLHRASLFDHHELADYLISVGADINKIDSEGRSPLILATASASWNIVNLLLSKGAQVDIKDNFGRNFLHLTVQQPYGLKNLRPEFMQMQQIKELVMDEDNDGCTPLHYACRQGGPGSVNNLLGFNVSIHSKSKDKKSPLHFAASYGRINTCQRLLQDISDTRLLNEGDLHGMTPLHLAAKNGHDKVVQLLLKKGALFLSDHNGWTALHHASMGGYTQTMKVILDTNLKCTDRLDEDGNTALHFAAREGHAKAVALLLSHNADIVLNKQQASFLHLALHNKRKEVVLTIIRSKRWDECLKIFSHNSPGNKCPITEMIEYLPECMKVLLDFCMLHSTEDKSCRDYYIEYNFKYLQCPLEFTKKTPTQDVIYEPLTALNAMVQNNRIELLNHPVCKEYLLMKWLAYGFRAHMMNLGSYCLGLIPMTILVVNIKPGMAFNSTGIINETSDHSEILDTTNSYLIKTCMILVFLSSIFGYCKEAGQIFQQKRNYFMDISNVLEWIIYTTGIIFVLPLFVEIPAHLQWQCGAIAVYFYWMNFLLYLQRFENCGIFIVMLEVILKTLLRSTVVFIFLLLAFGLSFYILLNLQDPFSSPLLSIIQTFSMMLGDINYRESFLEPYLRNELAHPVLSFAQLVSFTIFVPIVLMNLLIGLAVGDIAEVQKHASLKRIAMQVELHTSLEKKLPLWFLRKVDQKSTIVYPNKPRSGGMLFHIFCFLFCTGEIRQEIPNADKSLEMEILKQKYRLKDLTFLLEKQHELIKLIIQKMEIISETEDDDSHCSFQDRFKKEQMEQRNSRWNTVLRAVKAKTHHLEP
Transient receptor potential cation channel subfamily V member 1, sequence (Q8NER1 whole entry): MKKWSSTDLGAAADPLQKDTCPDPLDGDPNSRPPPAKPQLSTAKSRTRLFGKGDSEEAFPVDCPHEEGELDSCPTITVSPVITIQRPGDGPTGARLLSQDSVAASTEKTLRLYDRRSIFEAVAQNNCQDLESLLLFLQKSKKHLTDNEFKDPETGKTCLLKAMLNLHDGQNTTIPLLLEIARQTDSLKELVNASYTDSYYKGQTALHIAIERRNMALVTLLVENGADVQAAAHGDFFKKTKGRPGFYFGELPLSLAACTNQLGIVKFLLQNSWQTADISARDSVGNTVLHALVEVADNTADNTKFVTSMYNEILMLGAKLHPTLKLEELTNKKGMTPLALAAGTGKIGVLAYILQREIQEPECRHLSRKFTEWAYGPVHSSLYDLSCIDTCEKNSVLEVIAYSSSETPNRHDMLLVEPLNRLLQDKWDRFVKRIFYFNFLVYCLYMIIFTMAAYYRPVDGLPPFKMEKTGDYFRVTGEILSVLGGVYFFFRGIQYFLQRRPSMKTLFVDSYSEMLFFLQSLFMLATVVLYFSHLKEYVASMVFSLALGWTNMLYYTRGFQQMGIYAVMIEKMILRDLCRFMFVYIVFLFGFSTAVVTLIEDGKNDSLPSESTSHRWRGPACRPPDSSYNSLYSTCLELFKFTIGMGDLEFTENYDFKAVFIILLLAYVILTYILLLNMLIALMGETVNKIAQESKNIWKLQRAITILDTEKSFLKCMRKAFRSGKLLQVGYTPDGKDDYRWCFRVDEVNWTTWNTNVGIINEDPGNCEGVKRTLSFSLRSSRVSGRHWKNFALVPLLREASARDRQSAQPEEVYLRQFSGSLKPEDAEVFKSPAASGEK

With `CC[C@H]1C[C@@H]2CN3CCc4c([nH]c5ccc(OC)cc45)[C@](C(=O)OC)(C2)[C@H]13` [VOACANGINE] the inhibition [1] was “Active”, the inhibition [2] was “inactive” and the inhibition [3] was “inactive”. For the same compound, the Activity [4] was “inactive”, the Activity [5] was 98% and the EC50 [6] was 8 µM. The Activity ([6]; HEK-293T) was “Dose-dependent effect”, the inhibition [7] was “Active” and the Activity [8] was “inactive”. For the same compound, the Activity [9] was “inactive” and the inhibition [10] was “Active”.
